In brackets after ≈: the same amount, converted by molar mass. Numbered stars: 1 amine (or outer) side, 2 acyl side, 3 side chain; on linkers, the order of the positions; unused ones are H or OH. Bridge positions count the residues as written; N and C are the ends. Square brackets hold non-standard residues; d marks the D form. Peptide text beside a SMILES is read from it. * marks the point of attachment. pTerphenylCO(4''-OnC5H11) = CCCCCOc1ccc(-c2ccc(-c3ccc(C(=O)*)cc3)cc2)cc1; Orn(4R-OH,5R-OH) = O=C([C@H](C[C@@H](O)[C@@H](O)N[*:3])N[*:1])[*:2]; hTyr(3S-OH,4S-OH) = N[C@H](C(=O)O)[C@H](O)[C@@H](O)c1ccc(O)cc1; Pro(3S-OH,4S-Me) = C[C@H]1CN[C@H](C(=O)O)[C@H]1O; Hyp = O=C(O)[C@@H]1C[C@@H](O)CN1
Experiments:
Candida albicans [1] = assay: Antimicrobial activity against Candida albicans SC5314 by M27-A3 method; type: functional
Outline: (§1)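 Broth microdilution per CLSI M27-A3 in RPMI 1640, with and without 50% human serum, in triplicate. C. krusei ATCC 6258 and C. parapsilosis ATCC 22019 served as quality-control strains. MIC reported as arithmetic mean of three repetitions on separate days.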

Candida albicans [2] = assay: Antimicrobial activity against Candida albicans 36082 by M27-A3 method; type: functional; outline: as §1
Candida albicans [3] = assay: Antimicrobial activity against Candida albicans 36082 by M27-A3 method in presence of 50% human serum; type: functional
Outline: (§2)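 Broth microdilution per CLSI M27-A3 in RPMI 1640, done in triplicate on three separate days. Each strain was tested with and without 50% human serum. C. krusei ATCC 6258 and C. parapsilosis ATCC 22019 served as QC strains. Arithmetic means are reported, and geometric means were used for comparison.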

Candida albicans [4] = assay: Antimicrobial activity against Candida albicans 90028 by M27-A3 method in presence of 50% human serum; type: functional; outline: as §2
Candida albicans [5] = assay: Antimicrobial activity against Candida albicans 1002 by M27-A3 method; type: functional; outline: as §1
Candida albicans [6] = assay: Antimicrobial activity against Candida albicans 3107 by M27-A3 method in presence of 50% human serum; type: functional; outline: as §2
Candida albicans [7] = assay: Antimicrobial activity against Candida albicans 3795 by M27-A3 method in presence of 50% human serum; type: functional; outline: as §2
Candida albicans [8] = assay: Antimicrobial activity against Candida albicans 119 harboring FKS1 T1921C mutant gene and FKS1 hotspot1 F641L mutant gene by M27-A3 method; type: functional; outline: as §2
Candida albicans [9] = assay: Antimicrobial activity against Candida albicans 119 harboring FKS1 T1921C mutant gene and FKS1 hotspot1 F641L mutant gene by M27-A3 method in presence of 50% human serum; type: functional; outline: as §2
Candida albicans [10] = assay: Antimicrobial activity against Candida albicans 2762 harboring FKS1 T1922C mutant gene and FKS1 hotspot1 F641S mutant gene by M27-A3 method in presence of 50% human serum; type: functional; outline: as §2
Candida albicans [11] = assay: Antimicrobial activity against Candida albicans 205 harboring FKS1 T1933C mutant gene and FKS1 hotspot1 S645P mutant gene by M27-A3 method in presence of 50% human serum; type: functional; outline: as §2
Candida albicans [12] = assay: Antimicrobial activity against Candida albicans 89 harboring FKS1 C1934A mutant gene and FKS1 hotspot1 S645Y mutant gene by M27-A3 method; type: functional; outline: as §2
Candida albicans [13] = assay: Antimicrobial activity against Candida albicans 149 harboring FKS1 G1942T mutant gene and FKS1 hotspot1 D648Y mutant gene by M27-A3 method; type: functional; outline: as §2
Candida albicans [14] = assay: Antimicrobial activity against Candida albicans 122 harboring FKS1 C1946A mutant gene and FKS1 hotspot1 P649H mutant gene by M27-A3 method; type: functional; outline: as §2
Candida albicans [15] = assay: Antimicrobial activity against Candida albicans 121 harboring FKS1 G4082A mutant gene and FKS1 hotspot2 R1361H mutant gene by M27-A3 method; type: functional; outline: as §2
Candida albicans [16] = assay: Antimicrobial activity against Candida albicans 194 harboring FKS1 C1934T/G4082R mutant gene and FKS1 hotspot1 S645F mutant gene and FKS1 hotspot2 R1361R/H mutant gene by M27-A3 method; type: functional; outline: as §2
Candida albicans [17] = assay: Antimicrobial activity against Candida albicans 194 harboring FKS1 C1934T/G4082R mutant gene and FKS1 hotspot1 S645F mutant gene and FKS1 hotspot2 R1361R/H mutant gene by M27-A3 method in presence of 50% human serum; type: functional; outline: as §2
Candida albicans [18] = assay: Antimicrobial activity against Candida albicans 90 harboring FKS1 G4082R mutant gene and FKS1 hotspot2 R1361R/H mutant gene by M27-A3 method; type: functional; outline: as §2
Candida albicans [19] = assay: Antimicrobial activity against Candida albicans 90 harboring FKS1 G4082R mutant gene and FKS1 hotspot2 R1361R/H mutant gene by M27-A3 method in presence of 50% human serum; type: functional; outline: as §2
Candida albicans [20] = assay: Antimicrobial activity against Candida albicans A15-10 harboring FKS1 T1933C mutant gene and FKS1 hotspot1 S645P mutant by M27-A3 method in presence of 50% human serum; type: functional; outline: as §2
[21] = Inhibition of Candida albicans 36082 1,3-beta-D-glucan synthase subunit FKS1p
Outline: (§3)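 Enzyme is product-entrapped 1,3-β-D-glucan synthase, enriched from membranes of each strain grown at 37°C with shaking in YPD broth to early stationary phase. Filtration polymerization assay uses [3H]UDPG, started by adding enzyme and run 60 min at 25°C. Echinocandins are added as serial dilutions, with 1% DMSO controls for anidulafungin. IC50 is from a variable-slope sigmoidal fit; values are triplicate arithmetic means.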

[22] = Inhibition of Candida albicans 3107 1,3-beta-D-glucan synthase subunit FKS1p; outline: as §3
[23] = Inhibition of Candida albicans 3795 1,3-beta-D-glucan synthase subunit FKS1p; outline: as §3
[24] = Inhibition of Candida albicans 177 1,3-beta-D-glucan synthase subunit FKS1p T1922C mutant; outline: as §3
[25] = Inhibition of Candida albicans 2762 1,3-beta-D-glucan synthase subunit FKS1p T1922C mutant; outline: as §3
[26] = Inhibition of Candida albicans 122 1,3-beta-D-glucan synthase subunit FKS1p C1946A mutant; outline: as §3
[27] = Inhibition of Candida albicans 121 1,3-beta-D-glucan synthase subunit FKS1p G4082A mutant; outline: as §3
Candida albicans [28] = assay: Activity at Candida albicans 1002 1,3-beta-D-glucan synthase subunit FKS1p
Outline: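 Glucan synthase from cells grown at 37°C with vigorous shaking to early stationary phase in YPD. Membrane enzyme enriched by product entrapment. Serial echinocandin dilutions; ANF controls held 1% DMSO. Reaction started by adding enzyme, run 60 min at 25°C in a filtration polymerization assay, stopped on ice. IC50 from a variable-slope sigmoidal fit; means of three repetitions on separate days.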

Candida albicans [29] = assay: Activity at Candida albicans 2762 1,3-beta-D-glucan synthase subunit FKS1p T1922C mutant
Outline: (§4)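 Product-entrapped 1,3-β-D-glucan synthase from cells grown in YPD at 37°C to early stationary phase. Wells held 50 mM HEPES pH 7.5, 10% glycerol, 1.5 mg/ml BSA, 25 mM KF, 1 mM EDTA, 25 μM GTP-γ-S, 1 μg enzyme and [3H]UDPG (0.015–2 mM). Reactions ran 60 min at 25°C. Vmax and Km came from Lineweaver-Burke plots, in triplicate.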

Candida albicans [30] = assay: Activity at Candida albicans 85 1,3-beta-D-glucan synthase subunit FKS1p C1934T mutant; outline: as §4
Candida albicans [31] = assay: Activity at Candida albicans 122 1,3-beta-D-glucan synthase subunit FKS1p C1946A mutant; outline: as §4
Candida albicans [32] = assay: Activity at Candida albicans A15-10 1,3-beta-D-glucan synthase subunit FKS1p T1933C mutant

## CCCCCOc1ccc(-c2ccc(-c3ccc(C(=O)N[C@H]4C[C@@H](O)[C@@H](O)NC(=O)[C@@H]5[C@@H](O)[C@@H](C)CN5C(=O)[C@H]([C@@H](C)O)NC(=O)[C@H]([C@H](O)[C@@H](O)c5ccc(O)cc5)NC(=O)[C@@H]5C[C@@H](O)CN5C(=O)[C@H]([C@@H](C)O)NC4=O)cc3)cc2)cc1 [ANIDULAFUNGIN] ({pTerphenylCO(4''-OnC5H11)}-[Orn(4R-OH,5R-OH)]T[Hyp][hTyr(3S-OH,4S-OH)]T[Pro(3S-OH,4S-Me)]; lactam 1-C)
Candida albicans [1]
  MIC: 0.08 µg/mL (≈ 0.0702 µM)
Candida albicans [2]
  MIC: 0.03 µg/mL (≈ 0.0263 µM)
Candida albicans [3]
  MIC: 0.12 µg/mL
Candida albicans [4]
  MIC: 0.25 µg/mL
Candida albicans [5]
  MIC: 0.06 µg/mL (≈ 0.0526 µM)
Candida albicans [6]
  MIC: 0.25 µg/mL
Candida albicans [7]
  MIC: 0.44 µg/mL
Candida albicans [8]
  MIC: 0.16 µg/mL (≈ 0.14 µM)
Candida albicans [9]
  MIC: 2 µg/mL
Candida albicans [10]
  MIC: 4 µg/mL
Candida albicans [11]
  MIC: 8 µg/mL
Candida albicans [12]
  MIC: 2 µg/mL (≈ 1.75 µM)
Candida albicans [13]
  MIC: 0.83 µg/mL (≈ 0.728 µM)
Candida albicans [14]
  MIC: 0.67 µg/mL (≈ 0.588 µM)
Candida albicans [15]
  MIC: 0.25 µg/mL (≈ 0.219 µM)
Candida albicans [16]
  MIC: 4 µg/mL (≈ 3.51 µM)
Candida albicans [17]
  MIC: 8 µg/mL
Candida albicans [18]
  MIC: 0.25 µg/mL (≈ 0.219 µM)
Candida albicans [19]
  MIC: 4 µg/mL
Candida albicans [20]
  MIC: 8 µg/mL
[21]
  IC50: 1.51 ng/mL (≈ 0.00132 µM)
  Ki: 1.43 ng/mL (≈ 0.00125 µM)
[22]
  IC50: 3.12 ng/mL (≈ 0.00274 µM)
  Ki: 1.67 ng/mL (≈ 0.00146 µM)
[23]
  IC50: 6.76 ng/mL (≈ 0.00593 µM)
  Ki: 16.7 ng/mL (≈ 0.0146 µM)
[24]
  IC50: 2622 ng/mL (≈ 2.3 µM)
  Ki: 4342.33 ng/mL (≈ 3.81 µM)
[25]
  IC50: 1085 ng/mL (≈ 0.952 µM)
  Ki: 4481.27 ng/mL (≈ 3.93 µM)
[26]
  IC50: 491 ng/mL (≈ 0.431 µM)
  Ki: 646.07 ng/mL (≈ 0.567 µM)
[27]
  IC50: 75.99 ng/mL (≈ 0.0666 µM)
  Ki: 84.57 ng/mL (≈ 0.0742 µM)
Candida albicans [28]
  Km: 122 µM
  Vmax: 5.8 nmol/min
Candida albicans [29]
  Km: 108 µM
  Vmax: 3.57 nmol/min
Candida albicans [30]
  Km: 25 µM
  Vmax: 1.83 nmol/min
Candida albicans [31]
  Km: 152 µM
  Vmax: 1.95 nmol/min
Candida albicans [32]
  Km: 91 µM
  Vmax: 3.26 nmol/min
